Series [1] in a line: Toxicity in Wistar rat administered as single dose. The series is classed as organism-based. The conditions noted are these: in vivo. A digest of the protocol:
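LD50 determined from single doses in Wistar rats, reported in mg/kg and mmol/kg.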

Series [2] has as its system L1210. The series can be described thus: Antitumor activity against mouse L1210 cells allografted in BDF1 mouse assessed as increase in life span at 25 mg/kg administered 6 times starting 24 hrs post challenge relative to control. The series is classed as functional. As to conditions: L1210, 24 h. A digest of the protocol: (§1)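 L1210 leukemia: BDF1 mice inoculated ip with 10⁶ leukemic cells. Treatment started 24 h after inoculation, given daily in aqueous solution at pH 8.0–8.4. Survival of treated mice compared with untreated controls, expressed as %ILS = (T/C − 1) × 100.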

The subject of series [3] is L1210. As to the kind of experiment: Antitumor activity against mouse L1210 cells allografted in BDF1 mouse assessed as increase in life span at 90 mg/kg administered 9 times starting 24 hrs post challenge relative to control. The series is classed as functional. As to conditions: L1210, 24 h. The method, boiled down: as §1
For series [4], the system named is L1210. The series can be described thus: Antitumor activity against mouse L1210 cells allografted in BDF1 mouse assessed as increase in life span at 78 mg/kg administered 9 times starting 24 hrs post challenge relative to control. The conditions noted are these: L1210, 24 h. The series is classed as functional. A digest of the protocol: as §1
Series [5] has as its system W256. As to the kind of experiment: Antitumor activity against rat Walker 256 cells allografted in rat assessed as tumor growth inhibition at 60 mg/kg administered 14 times starting 7 days post challenge relative to control. The conditions noted are these: W256, 7 days, read-out: TGI.
The subject of series [6] is L1210. The series can be described thus: Antitumor activity against mouse L1210 cells allografted in BDF1 mouse assessed as increase in life span at 23 mg/kg administered 7 times starting 24 hrs post challenge relative to control. The series is classed as functional. The conditions noted are these: L1210, 24 h. A digest of the protocol:
as §1

Series [7] relates to L1210. The series can be described thus: Antitumor activity against mouse L1210 cells allografted in BDF1 mouse assessed as increase in life span at 20 mg/kg administered 7 times starting 24 hrs post challenge relative to control. The series is classed as functional. The conditions noted are these: L1210, 24 h. The method, boiled down: as §1
In series [8] the test system is L1210. As to the kind of experiment: Antitumor activity against mouse L1210 cells allografted in BDF1 mouse assessed as increase in life span at 50 mg/kg administered 6 times starting 24 hrs post challenge relative to control. The conditions noted are these: L1210, 24 h. The series is classed as functional. A digest of the protocol:
as §1

The test system of series [9] is L1210. The series can be described thus: Antitumor activity against mouse L1210 cells allografted in BDF1 mouse assessed as increase in life span at 33 mg/kg administered 6 times starting 24 hrs post challenge relative to control. The series is classed as functional. The conditions noted are these: L1210, 24 h. The method, boiled down: as §1
The test system of series [10] is L1210. The series can be described thus: Antitumor activity against mouse L1210 cells allografted in BDF1 mouse assessed as increase in life span at 45 mg/kg administered 10 times starting 24 hrs post challenge relative to control. The series is classed as functional. As to conditions: L1210, 24 h. The method, boiled down:
as §1

The subject of series [11] is W256. The series can be described thus: Antitumor activity against […] 256 cells allografted in rat assessed as tumor growth inhibition at 40 mg/kg administered 9 times starting 7 days post challenge relative to control. The conditions noted are these: W256, 7 days, read-out: TGI.
In series [12] the test system is L1210. As to the kind of experiment: Antitumor activity against mouse L1210 cells allografted in BDF1 mouse assessed as increase in life span at 10 mg/kg administered 8 times starting 24 hrs post challenge relative to control. As to conditions: L1210, 24 h. The series is classed as functional. A digest of the protocol: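 BDF1 mice inoculated ip with 10⁶ L1210 leukemia cells; daily dosing in aqueous solution at pH 8.0–8.4 starting 24 h after inoculation. Increase in life span computed as %ILS = (T/C − 1) × 100.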

The test system of series [13] is W256. As to the kind of experiment: Antitumor activity against […] 256 cells allografted in rat assessed as tumor growth inhibition at 8 mg/kg administered 14 times starting 24 hrs post challenge relative to control. The series is classed as functional. The conditions noted are these: W256, 24 h, read-out: TGI.

“And” between values parts separate entries of the source, which are not always exact repeats. Identical values can stand only once.

Regarding `CN(Cc1cnc2nc(N)nc(N)c2n1)c1ccc(C(=O)NCCC(=O)O)cc1.O`, the LD50 in series [1] is 250 mg/kg and 580 µmol/kg. Moreover, the ILS at 25 mg/kg with L1210 [2] came to 19%.
Regarding `CC(C)C[C@H](NC(=O)c1ccc(N(C)Cc2cnc3nc(N)nc(N)c3n2)cc1)C(=O)O`, the ILS at 90 mg/kg with L1210 [3] worked out at 24%.
For the compound `CCC(NC(=O)c1ccc(N(C)Cc2cnc3nc(N)nc(N)c3n2)cc1)C(=O)O` (stereo not given), the LD50 in series [1] is 925 mg/kg and 2250 µmol/kg. In addition, in the series on L1210 [4], the ILS at 78 mg/kg came out at 16%. Also, the inhibition in vivo at 60 mg/kg in the series on W256 [5] came out at 47%.
As to `CN(Cc1cnc2nc(N)nc(N)c2n1)c1ccc(C(=O)NCC(=O)O)cc1`, the LD50 in [1] was 250 mg/kg and 650 µmol/kg. Besides, the ILS at 23 mg/kg in the series on L1210 [6] amounted to 0%.
Consider `CC(C)C(NC(=O)c1ccc(N(C)Cc2cnc3nc(N)nc(N)c3n2)cc1)C(=O)O` (stereo not given), for which the LD50 in [1] is 200 mg/kg and 470 µmol/kg. For the same compound, the ILS at 20 mg/kg with L1210 [7] was found to be 0%.
As to `CN(CC(=O)O)C(=O)c1ccc(N(C)Cc2cnc3nc(N)nc(N)c3n2)cc1.O`, in series [1], the 50% lethal dose (LD50) was 400 mg/kg and 920 µmol/kg. For the same compound, the increase in life span (ILS) at 50 mg/kg in the series with L1210 [8] came out at 0%.
Take `CC(NC(=O)c1ccc(N(C)Cc2cnc3nc(N)nc(N)c3n2)cc1)C(=O)O.O` (stereo not given): the LD50 in series [1] was 349 mg/kg and 810 µmol/kg. Moreover, the ILS at 33 mg/kg in the series with L1210 [9] came to 0%.
`CN(Cc1cnc2nc(N)nc(N)c2n1)c1ccc(C(=O)N[C@@H](Cc2ccccc2)C(=O)O)cc1.O`: the LD50 in series [1] was 500 mg/kg and 1020 µmol/kg. For the same compound, in the series on L1210 [10], the ILS at 45 mg/kg was determined as 14%. Further, the inhibition in vivo at 40 mg/kg in the series with W256 [11] is 58%.
Consider `CN(Cc1cnc2nc(N)nc(N)c2n1)c1ccc(C(=O)NCCCC(=O)O)cc1.O`, for which, in [1], the LD50 is 106 mg/kg and 250 µmol/kg. Also, in the series with L1210 [12], the ILS at 10 mg/kg was 0%. In addition, in the series on W256 [13], the inhibition in vivo at 8 mg/kg amounted to 55%.

Values taken from ChEMBL document CHEMBL3244134, “Potential anticancer agents. 16. Methotrexate analogues with a modified peptide side chain” (J Med Chem, 1978).
